CCR6 antag: CCR6 receptor antagonists, primary screen, cell-based, CHO-K1, luminescence, beta-arrestin, uHTS; C-C chemokine receptor type 6 (Homo sapiens), P51684; CHO-K1 CCR6 PathHunter beta-arrestin, CCL20-stimulated; inhibition, % at 20 µM; 0.49% of 340,000 active; AID 493098, 2011;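 active means compounds whose inhibition of the agonist-driven luminescence signal at 20 µM reaches about 50%, limit read from the data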;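 further: cells stimulated with CCL20 at 14 nM final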
CXCR6 inh: CXCR6 receptor inhibitors, primary screen, cell-based, beta-arrestin, luminescence, CHO-K1 PathHunter, 1536-well; AID 602244, 2012; C-X-C chemokine receptor type 6 (Homo sapiens), O00574; 0.36% of 360,000 active; inhibition, % at 20 µM; in the data active means inhibition above about 34%, passing the limit was not always enough;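 further: antagonist mode with CXCL16 agonist at 10 nM final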
Target sequence (O00574 whole entry, looked up): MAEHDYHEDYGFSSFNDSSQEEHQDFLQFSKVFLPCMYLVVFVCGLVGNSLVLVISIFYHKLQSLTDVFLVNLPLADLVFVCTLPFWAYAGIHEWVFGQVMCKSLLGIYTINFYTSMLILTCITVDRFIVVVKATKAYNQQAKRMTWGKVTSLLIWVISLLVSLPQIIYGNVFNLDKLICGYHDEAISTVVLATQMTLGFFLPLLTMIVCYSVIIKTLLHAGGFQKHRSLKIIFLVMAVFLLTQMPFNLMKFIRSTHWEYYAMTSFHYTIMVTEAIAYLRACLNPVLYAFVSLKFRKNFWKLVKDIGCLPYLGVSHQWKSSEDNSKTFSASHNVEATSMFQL
HTR2A ag: mouse Htr2a agonists via beta-arrestin recruitment, primary screen, cell-based, luminescence | activation, % at 7.6 µM | 0.66% of 360,000 active | CHO-K1 mHTR2A beta-arrestin complementation; percent of 30 µM serotonin response | AID 624169, 2012;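 active means activation above a run cutoff, the mean activation of all tested compounds plus 3 SD, cut at about 14% in these data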
APJ agonist: agonists of human apelin receptor APJ, primary screen, CHO-K1 cells, PathHunter beta-arrestin, luminescence | 0.11% of 330,000 active | 0% DMSO wells, 100% apelin | activation, % at 20 µM | AID 2520, 2010 | P35414;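 active means activation more than six SD over the plate average, tested at 20 µM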
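Material: engineered CHO-K1 APJ arrestin reporter cells; amount: 1000 CHO-K1 reporter cells seeded per well; incubation: compound stimulation 90 min at 25 °C, detection 60 min; signal: luminescent beta-gal fragment complementation, chemiluminescent substrate; read-out basis: APJ agonist activity; controls: DMSO-only wells as negative, 10 nM Apelin-13 as positive control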
APJ antagonist: antagonists of human apelin receptor APJ, primary screen, CHO-K1 cells, beta-arrestin complementation, luminescence; P35414; inhibition, % at 20 µM; 0.32% of 330,000 active; AID 2521, 2010;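 active means inhibition above about 40% at 20 µM, limit read from the data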;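 further: cells challenged with 10 nM apelin-13 agonist together with compound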
EBI2 antag: EBI2 receptor antagonists, beta-arrestin recruitment, primary screen, cell-based, luminescence, 7a,25-OHC stimulation, uHTS; G-protein coupled receptor 183 (Homo sapiens), P32249; 7a,25-OHC stimulated; inhibition, % at 5 µM; 0.81% of 360,000 active; in the data active means inhibition above about 38%;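 further: enzyme fragment complementation signal reports receptor beta-arrestin coupling in cells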
Target sequence (P32249 whole entry, looked up, the tested form may be a part): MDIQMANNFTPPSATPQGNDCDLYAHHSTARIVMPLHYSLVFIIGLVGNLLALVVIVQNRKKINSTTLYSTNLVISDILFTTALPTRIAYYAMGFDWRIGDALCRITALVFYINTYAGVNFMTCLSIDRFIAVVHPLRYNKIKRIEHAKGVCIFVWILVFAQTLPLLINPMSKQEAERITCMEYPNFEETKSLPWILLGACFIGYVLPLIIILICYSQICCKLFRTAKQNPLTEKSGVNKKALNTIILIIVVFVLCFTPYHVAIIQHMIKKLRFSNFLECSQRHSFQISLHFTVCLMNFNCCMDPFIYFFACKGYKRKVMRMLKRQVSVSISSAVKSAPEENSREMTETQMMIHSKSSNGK
EBI2 antag conf: EBI2 antagonist hit retest, beta-arrestin, confirmation, cell-based, single concentration, luminescence, 7a,25-OHC stimulation | 7a,25-OHC antagonism | 29% of 2,400 active | AID 651997, 2013 | shares compounds with EBI2 antag | inhibition, % at 5 µM;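 active means inhibition of at least 50%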
EBI2 ag: EBI2 agonist activity of antagonist hits, confirmation, counter-screen for EBI2 antagonist project, cell-based, single concentration, agonist mode, luminescence; AID 652000, 2013; shares compounds with EBI2 antag; activation, % at 5 µM; EBI2-expressing cells, 60 min; 0% vehicle, 100% 7α,25-dihydroxycholesterol control; 2,400 tested, under 10 active;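 active means activation of at least 50%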
bGal cs: E. coli beta-galactosidase enzyme inhibition, confirmation, counter-screen for EBI2 antagonist project, biochemical, luminescence, single concentration; shares compounds with EBI2 antag; purified beta-galactosidase, luminescent Galacton Star, 15 min; inhibition, % at 5 µM; 1% of 2,400 active; AID 652176, 2013;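 active means replicate-average signal at least 3 plate SD below neutral wells, shown as high inhibition, flagging enzyme-inhibiting false positives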;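 further: higher means stronger loss of beta-gal luminescence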
A number is an active result; n = inactive; x = no result given. Most compounds without a hit are left out; they make up all but 2.1% or so of the library.

SMILES | CCR6 antag | CXCR6 inh | HTR2A ag | APJ agonist | APJ antagonist | EBI2 antag | EBI2 antag conf | EBI2 ag | bGal cs
O=C(NCc1ccc(Cl)cc1)C1CCN(S(=O)(=O)c2cc([N+](=O)[O-])ccc2Cl)CC1 | n | n | n | n | n | 47 | n | n | n
CC1=C(C(=O)OCC2CCCO2)C(c2ccccc2OC(C)C)C2=C(CC(c3ccco3)CC2=O)N1 (stereo unspecified) | n | n | n | n | n | n | x | x | x
CCOc1ccc(NC(=S)Nc2cccc3cnccc23)cc1 | n | n | n | n | n | 66 | n | n | n
CCOc1ccccc1CN1CCNC(=O)C1CC(=O)NCc1cc(C)n(C)n1 (stereo unspecified) | n | n | n | n | n | n | x | x | x
O=C(Nc1nnc(CCN2CCCCC2)s1)c1ccc(Cl)cc1Cl | n | n | n | n | n | n | x | x | x
COc1ccc(N/C=C(\C#N)c2ccc(OCCCF)cc2)cc1 | n | n | n | n | n | 72 | n | n | n
OC(CC1CC12c1ccccc1-c1ncccc12)(c1ccccc1)c1ccccc1 (stereo unspecified) | n | n | n | n | n | 47 | n | n | n
CCCCCn1c(N)c(C#N)c2nc3ccccc3nc21 | n | n | n | n | n | n | x | x | x
CCc1ccc(N2CC(C(=O)Nc3ccc(S(=O)(=O)N4CCCCC4)cc3)CC2=O)cc1 (stereo unspecified) | n | n | n | n | n | 81 | 60 | n | n
CCOc1ccc(/C=C2\SC(N3CCCCC3)=NC2=O)cc1 | n | n | n | n | n | 74.0 | 50.4 | n | n
c1ccc(Nc2nc(N3CCCC3)nc(N3CCOCC3)n2)cc1 | n | n | n | n | n | n | x | x | x
O=C1C=C(c2cccc(Br)c2)C[C@@H](c2ccc(Cl)cc2)C1 | n | n | n | n | n | 46 | n | n | n
CCc1ccccc1-n1ncc(C(=O)Nc2ccc(OC)cc2)c1C | n | n | n | x | x | n | x | x | x
O=C(OCC1CCNCC1)c1ccc(F)cc1 | n | n | n | x | x | n | x | x | x
COc1cc(OC)cc(C(=O)Nn2c(C)nc3ccccc3c2=O)c1 | n | n | n | n | n | n | x | x | x
CCN1CCN(C(=O)/C=C/c2ccc3c(c2)OCO3)CC1 | n | n | n | n | n | 66.0 | n | n | n
O=C(Cc1ccc(Cl)cc1)Nc1ccc(-c2nnc(-c3ccco3)o2)cc1 | n | n | n | n | n | n | x | x | x
CC(C)(C)c1ccc(C(=S)N2CCN(c3ccccc3)CC2)cc1 | n | n | n | n | n | 58 | n | n | n
Cc1cc(OCC(=O)c2cccc(C(F)(F)F)c2)n2cnnc2n1 | n | n | n | n | n | n | x | x | x
O=C(COc1ccccc1)N1CCN(c2nnc(-c3ccccc3)c3ccccc23)CC1 | n | n | n | n | n | 71 | n | n | n
Cc1cccc(N2CCN(C(=O)CCCCCn3c(=S)[nH]c4ccc(N5CCOCC5)cc4c3=O)CC2)c1C | n | n | n | n | n | n | x | x | x
CN(C)C(CNC(=O)Cc1cccc(C(F)(F)F)c1)c1ccccc1 (stereo unspecified) | n | n | n | n | n | n | x | x | x
COc1ccccc1N1CCN(S(=O)(=O)CCNC(=O)COc2ccccc2)CC1 | x | n | n | x | x | 68 | n | n | n
O=C(Nc1ccc(S(=O)(=O)Nc2ccnn2-c2ccccc2)cc1)C(F)(F)F | n | n | n | n | n | n | x | x | x
O=C(COc1ccccc1Cl)NCC(c1cccs1)N1CCOCC1 (stereo unspecified) | n | n | n | n | n | n | x | x | x
SMILES | CCR6 antag | CXCR6 inh | HTR2A ag | APJ agonist | APJ antagonist | EBI2 antag | EBI2 antag conf | EBI2 ag | bGal cs
CCOC(=O)N1CCN(C(=O)/C=C/c2ccc(OC)cc2)CC1 | n | n | n | n | n | 89.6 | 74.8 | n | n
CCOC(=O)C/C(N)=N/NC(=O)c1ccc(Cl)cc1Cl | n | n | n | n | n | n | x | x | x
O=C(O)COc1ccccc1/C=N/NC(=O)CN1CCN(Cc2ccc(Cl)cc2)CC1 | n | n | n | n | n | n | x | x | x
CC(C)c1ccc(NC(=O)C(c2ccccc2)N(C)C(=O)CCc2c[nH]c3ccccc23)cc1 (stereo unspecified) | n | n | n | n | n | n | x | x | x
O=C(COC(=O)c1ccc(S(=O)(=O)N2CCCC2)cc1)Nc1cccc(Cl)c1 | n | n | n | n | n | n | x | x | x
CN1c2ccccc2C2(C)CCCC3=Cc4cccc([N+](=O)[O-])c4OC312 (stereo unspecified) | n | n | n | n | n | 41 | n | n | n
COc1ccc2cc(C(=O)N3CCC(Cc4ccccc4)CC3)[nH]c2c1 | n | n | n | n | n | 76.8 | 53.3 | n | n
O=c1ccc(S(=O)(=O)N2CCCC2)cn1Cc1ccc(Cl)cc1Cl | n | n | n | n | n | n | x | x | x
COc1ccc2cc(C(=O)N3CCN(c4ccccc4F)CC3)[nH]c2c1 | n | n | n | n | n | 65 | 58 | n | n
Cc1ccc(CNC(=O)C2CCN(S(=O)(=O)c3ccc4c(c3)OCCCO4)CC2)cc1 | n | n | n | n | n | 79 | 67 | n | n
COc1ccc2sc(-c3ccccc3OC)c(-c3ccc(SC)cc3)c2c1 | x | n | n | x | x | n | x | x | x
CC(=O)c1cccc(NC(=O)CSc2nc(N3CCOCC3)nc(N3CCOCC3)n2)c1 | n | n | n | n | n | n | x | x | x
CC1CCN(C(=O)CSc2nnc(Cc3cccn3C)n2CCc2ccccc2)CC1 | n | n | n | n | n | 47.0 | n | n | n
N#Cc1cnc(Oc2ccc(Cl)cc2)nc1N | n | n | n | n | n | 47 | n | n | n
Cc1ccc2[nH]c3c(c2c1)CN(C(=O)CN1c2ccc(F)cc2CCC1C)CC3 (stereo unspecified) | n | n | n | n | n | 46 | n | n | n

Screening results deposited in PubChem by several laboratories.
